Laboratory results taken from ChEMBL document CHEMBL1122143, “Adriamycin analogues. Preparation and biological evaluation of some N-perfluoroacyl analogues of daunorubicin, adriamycin, and N-(trifluoroacetyl)adriamycin 14-valerate and their 9,10-anhydro derivatives” (1982).

Legend:
Type in all cases: functional
Mus musculus [1] = experiment: In vivo growth inhibitory activity was measured against murine P388 leukemia cells as Percent increase in life span at the dose of 50.0 mg/kg/day
Outline: (§1)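 Murine P388 leukemia model: 10⁶ tumor cells inoculated ip on day 0. Compound given ip once daily on days 1-4 at the stated dose. Activity was expressed as percent increase in life span relative to untreated controls.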

CCRF-CEM = experiment: Inhibitory activity against CCRF-CEM(human leukemic lymphoblastic) cells in culture.; conditions: read-out: ID50 (the source's name)
Outline: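 Human leukemic lymphoblastic CCRF-CEM cells grown in culture with continuous drug exposure for 48 h; growth inhibition measured.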

Mus musculus [2] = experiment: In vivo growth inhibitory activity was measured against murine P388 leukemia cells as Percent increase in life span at the dose of 2.0 mg/kg/day; outline: as §1
Mus musculus [3] = experiment: In vivo growth inhibitory activity was measured against murine P388 leukemia cells as Percent increase in life span at the dose of 4.0 mg/kg/day; outline: as §1
Mus musculus [4] = experiment: In vivo growth inhibitory activity was measured against murine P388 leukemia cells as Percent increase in life span at the dose of 40.0 mg/kg/day; outline: as §1
Mus musculus [5] = experiment: In vivo growth inhibitory activity was measured against murine P388 leukemia cells as percent increase in life span at the dose of 40.0 mg/kg/day; outline: as §1
Mus musculus [6] = experiment: In vivo growth inhibitory activity was measured against murine P388 leukemia cells as Percent increase in life span at the dose of 20.0 mg/kg/day; outline: as §1
Mus musculus [7] = experiment: In vivo growth inhibitory activity was measured against murine P388 leukemia cells as Percent increase in life span at the dose of 80.0 mg/kg/day; outline: as §1

SMILES | IC50 (CCRF-CEM) [µM] | other results
CCCCC(=O)OCC(=O)[C@]1(O)Cc2c(O)c3c(c(O)c2[C@@H](OC2CC(NC(=O)C(F)(F)C(F)(F)F)C(O)C(C)O2)C1)C(=O)c1c(OC)cccc1C3=O (stereo partly drawn) | 1.18 | ILS at 50 mg/kg/day (Mus musculus [1]): 0%
COc1cccc2c1C(=O)c1c(O)c3c(c(O)c1C2=O)C[C@@](O)(C(C)=O)C[C@@H]3O[C@H]1C[C@H](N)[C@H](O)[C@H](C)O1 [DAUNORUBICIN] | 0.04 | ILS at 2 mg/kg/day (Mus musculus [2]): 91%
COc1cccc2c1C(=O)c1c(O)c3c(c(O)c1C2=O)C[C@@](O)(C(=O)CO)C[C@@H]3O[C@H]1C[C@H](N)[C@H](O)[C@H](C)O1 [DOXORUBICIN] | 0.066 | ILS at 4 mg/kg/day (Mus musculus [3]): 132%
COc1cccc2c1C(=O)c1c(O)c3c(c(O)c1C2=O)C[C@@](O)(C(C)=O)C[C@@H]3OC1CC(NC(=O)C(F)(F)C(F)(F)C(F)(F)F)C(O)C(C)O1 (stereo partly drawn) | > 1.35 | ILS at 40 mg/kg/day (Mus musculus [4]): 45%
CCCCC(=O)OCC(=O)C1=Cc2c(O)c3c(c(O)c2[C@@H](OC2CC(NC(=O)C(F)(F)F)C(O)C(C)O2)C1)C(=O)c1c(OC)cccc1C3=O (stereo partly drawn) | 1.19 | ILS at 40 mg/kg/day (Mus musculus [4]): 27%
COc1cccc2c1C(=O)c1c(O)c3c(c(O)c1C2=O)C=C(C(=O)CO)C[C@@H]3OC1CC(NC(=O)C(F)(F)F)C(O)C(C)O1 (stereo partly drawn) | 5.79 | ILS at 40 mg/kg/day (Mus musculus [5]): 63%
COc1cccc2c1C(=O)c1c(O)c3c(c(O)c1C2=O)C=C(C(=O)CO)C[C@@H]3OC1CC(NC(=O)C(F)(F)C(F)(F)F)C(O)C(C)O1 (stereo partly drawn) | 8.41 | –
COc1cccc2c1C(=O)c1c(O)c3c(c(O)c1C2=O)C=C(C(C)=O)C[C@@H]3OC1CC(NC(=O)C(F)(F)C(F)(F)C(F)(F)F)C(O)C(C)O1 (stereo partly drawn) | > 13.8 | –
COc1cccc2c1C(=O)c1c(O)c3c(c(O)c1C2=O)C[C@@](O)(C(C)=O)C[C@@H]3OC1CC(NC(=O)C(F)(F)C(F)(F)F)C(O)C(C)O1 (stereo partly drawn) | 1.01 | ILS at 50 mg/kg/day (Mus musculus [1]): 27%
COc1cccc2c1C(=O)c1c(O)c3c(c(O)c1C2=O)C[C@@](O)(C(=O)CO)C[C@@H]3OC1CC(NC(=O)C(F)(F)C(F)(F)C(F)(F)F)C(O)C(C)O1 (stereo partly drawn) | 1.49 | ILS at 50 mg/kg/day (Mus musculus [1]): 54%
COc1cccc2c1C(=O)c1c(O)c3c(c(O)c1C2=O)C[C@@](O)(C(=O)CO)C[C@@H]3OC1CC(NC(=O)C(F)(F)C(F)(F)F)C(O)C(C)O1 (stereo partly drawn) | 0.41 | ILS at 50 mg/kg/day (Mus musculus [1]): 372%
COc1cccc2c1C(=O)c1c(O)c3c(c(O)c1C2=O)C[C@@](O)(C(=O)CO)C[C@@H]3OC1CC(NC(=O)C(F)(F)F)C(O)C(C)O1 (stereo partly drawn) | 0.23 | ILS at 20 mg/kg/day (Mus musculus [6]): 481%
COc1cccc2c1C(=O)c1c(O)c3c(c(O)c1C2=O)C=C(C(=O)CO)C[C@@H]3OC1CC(NC(=O)C(F)(F)C(F)(F)C(F)(F)F)C(O)C(C)O1 (stereo partly drawn) | 7.3 | –
CCCCC(=O)OCC(=O)[C@]1(O)Cc2c(O)c3c(c(O)c2[C@@H](OC2CC(NC(=O)C(F)(F)F)C(O)C(C)O2)C1)C(=O)c1c(OC)cccc1C3=O (stereo partly drawn) | 0.24 | ILS at 40 mg/kg/day (Mus musculus [4]): 429%
COc1cccc2c1C(=O)c1c(O)c3c(c(O)c1C2=O)C=C(C(C)=O)C[C@@H]3OC1CC(NC(=O)C(F)(F)C(F)(F)F)C(O)C(C)O1 (stereo partly drawn) | 0.5 | –
CCCCC(=O)OCC(=O)C1=Cc2c(O)c3c(c(O)c2[C@@H](OC2CC(NC(=O)C(F)(F)C(F)(F)C(F)(F)F)C(O)C(C)O2)C1)C(=O)c1c(OC)cccc1C3=O (stereo partly drawn) | 2.31 | –
CCCCC(=O)OCC(=O)C1=Cc2c(O)c3c(c(O)c2[C@@H](OC2CC(NC(=O)C(F)(F)C(F)(F)F)C(O)C(C)O2)C1)C(=O)c1c(OC)cccc1C3=O (stereo partly drawn) | 0.56 | –
CCCCC(=O)OCC(=O)[C@]1(O)Cc2c(O)c3c(c(O)c2[C@@H](OC2CC(NC(=O)C(F)(F)C(F)(F)C(F)(F)F)C(O)C(C)O2)C1)C(=O)c1c(OC)cccc1C3=O (stereo partly drawn) | > 1.14 | ILS at 50 mg/kg/day (Mus musculus [1]): 0%
COc1cccc2c1C(=O)c1c(O)c3c(c(O)c1C2=O)C=C(C(C)=O)C[C@@H]3OC1CC(NC(=O)C(F)(F)F)C(O)C(C)O1 (stereo partly drawn) | – | ILS at 40 mg/kg/day (Mus musculus [4]): 45%
COc1cccc2c1C(=O)c1c(O)c3c(c(O)c1C2=O)C[C@@](O)(C(C)=O)C[C@@H]3OC1CC(NC(=O)C(F)(F)F)C(O)C(C)O1 (stereo partly drawn) | 0.27 | ILS at 80 mg/kg/day (Mus musculus [7]): 83%
